From ChEMBL document CHEMBL1157608, “The discovery of 4-{1-[({2,5-dimethyl-4-[4-(trifluoromethyl)benzyl]-3-thienyl}carbonyl)amino]cyclopropyl}benzoic acid (MK-2894), a potent and selective prostaglandin E2 subtype 4 receptor antagonist” (J Med Chem, 2010) come the findings set out here.

Data set [1] deals with T1, Prostaglandin E2 receptor EP1 subtype (Homo sapiens, UniProt P34995).
T1 sequence (P34995 whole entry): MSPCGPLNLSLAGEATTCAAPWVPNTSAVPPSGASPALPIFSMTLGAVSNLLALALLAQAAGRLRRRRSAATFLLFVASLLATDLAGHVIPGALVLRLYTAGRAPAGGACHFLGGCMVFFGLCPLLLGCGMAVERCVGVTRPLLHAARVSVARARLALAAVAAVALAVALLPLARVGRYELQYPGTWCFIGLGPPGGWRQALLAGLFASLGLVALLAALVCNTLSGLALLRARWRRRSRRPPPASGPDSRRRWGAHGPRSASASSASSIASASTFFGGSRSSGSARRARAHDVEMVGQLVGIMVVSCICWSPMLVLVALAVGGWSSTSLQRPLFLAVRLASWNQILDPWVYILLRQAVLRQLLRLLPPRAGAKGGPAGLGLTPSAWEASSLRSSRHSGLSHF
Put plainly: Displacement of [3H]PGE2 from human EP1 receptor expressed in HEK293-EBNA cells by scintillation counting. Format: cell-based. The gist of the method: (§1)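 Radioligand binding on membranes from HEK 293(EBNA) clonal lines overexpressing each prostanoid receptor, using the respective 3H-prostaglandin or thromboxane ligand; EP4 binding also run with 10% human serum; Ki as means of at least three experiments (rEP2, rEP3 n = 1).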
In general terms: In a radioligand displacement assay an active substance lowers the binding of a labelled ligand.

Data set [2] concerns the target T2, Prostaglandin D2 receptor (Homo sapiens, UniProt Q13258).
T2 sequence (Q13258 whole entry): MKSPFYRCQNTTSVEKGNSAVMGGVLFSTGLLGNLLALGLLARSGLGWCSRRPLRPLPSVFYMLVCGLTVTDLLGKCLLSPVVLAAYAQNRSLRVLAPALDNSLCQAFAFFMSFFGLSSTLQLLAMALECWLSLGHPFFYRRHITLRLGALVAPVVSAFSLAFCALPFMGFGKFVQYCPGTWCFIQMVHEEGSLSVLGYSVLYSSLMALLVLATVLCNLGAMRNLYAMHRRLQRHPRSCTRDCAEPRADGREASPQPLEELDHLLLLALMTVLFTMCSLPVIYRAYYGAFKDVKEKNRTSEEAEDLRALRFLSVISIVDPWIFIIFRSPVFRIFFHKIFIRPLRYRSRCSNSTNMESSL
Put plainly: Displacement of [3H]PGD2 from human DP1 receptor expressed in HEK293-EBNA cells by scintillation counting. In kind it is cell-based. The gist of the method: as §1

Data set [3] addresses T3, Prostaglandin D2 receptor 2 (Homo sapiens, UniProt Q9Y5Y4).
T3 sequence (Q9Y5Y4 whole entry): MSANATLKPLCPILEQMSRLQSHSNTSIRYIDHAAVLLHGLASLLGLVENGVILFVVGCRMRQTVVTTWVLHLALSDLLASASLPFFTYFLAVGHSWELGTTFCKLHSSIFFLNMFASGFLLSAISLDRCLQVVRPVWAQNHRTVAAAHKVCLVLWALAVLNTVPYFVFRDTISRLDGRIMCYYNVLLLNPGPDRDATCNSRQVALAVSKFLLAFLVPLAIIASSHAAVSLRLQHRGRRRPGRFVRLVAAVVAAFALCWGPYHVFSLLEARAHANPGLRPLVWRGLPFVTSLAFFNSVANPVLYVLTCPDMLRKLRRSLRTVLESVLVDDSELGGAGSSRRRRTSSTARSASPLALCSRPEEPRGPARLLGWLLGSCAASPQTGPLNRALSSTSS
Put plainly: Displacement of [3H]PGD2 from human DP2 receptor expressed in HEK293-EBNA cells by scintillation counting. Format: cell-based. The gist of the method: as §1

For data set [4], the target named is Prostaglandin F2-alpha receptor (Homo sapiens, UniProt P43088). Kind of data set: Displacement of [3H]PGF2alpha from human FP receptor expressed in HEK293-EBNA cells by scintillation counting. In kind it is cell-based. The gist of the method: as §1
The target in data set [5] is T4, Prostaglandin E2 receptor EP4 subtype (Homo sapiens, UniProt P35408). Kind of data set: Displacement of [3H]PGE2 from human EP4 receptor expressed in HEK293-EBNA cells by scintillation counting in presence of 10% human serum. Format: cell-based. The gist of the method: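 Radioligand binding on membranes from HEK 293(EBNA) clonal cells overexpressing human EP4, [3H]PGE2 as tracer, run with 10% human serum added to assess serum protein binding; Ki values are means of at least three experiments.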

In data set [6] the target is Prostaglandin E2 receptor EP4 subtype (Rattus norvegicus, UniProt P43114). Kind of data set: Displacement of [3H]PGE2 from rat EP4 receptor expressed in HEK293-EBNA cells by scintillation counting. In kind it is cell-based. The gist of the method:
as §1

Data set [7] concerns the target T4, Prostaglandin E2 receptor EP4 subtype. Put plainly: Antagonist activity at human EP4 receptor expressed in HEK293 cells assessed as inhibition of PGE2-induced cAMP accumulation by scintillation proximity assay in presence of 10% human serum. In kind it is functional, cell-based. The gist of the method: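 Functional EP4 assay in the same HEK 293(EBNA) clonal line overexpressing human EP4; inhibition of PGE2-induced cAMP accumulation, run in presence of 10% human serum to gauge serum protein binding; IC50 values are means of at least three experiments.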
A general note: cAMP levels reflect the balance of adenylyl cyclase and phosphodiesterase activity.

The test system of data set [8] is Rattus norvegicus. Put plainly: Analgesic activity in po dosed Sprague-Dawley rat assessed as inhibition of carrageenan-induced mechanical hyperalgesia.
Data set [9] relates to Rattus norvegicus. Put plainly: Analgesic activity in po dosed Sprague-Dawley rat assessed as inhibition of carrageenan-induced mechanical hyperalgesia relative to control. Format: functional. The gist of the method: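 SD rats given subplantar carrageenan; compound dosed orally as a single dose; mechanical hyperalgesia read at 3 h post carrageenan, 1 h post dose; inhibition expressed vs vehicle control; n = 10-20/group; 1-way ANOVA/Dunnett's.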

Data set [10] relates to Rattus norvegicus. Kind of data set: Gastrointestinal toxicity in Sprague-Dawley rat assessed as urinary excretion of 51Cr-EDTA at 3 to 30 mg/kg/day, po once daily for 5 days. Also noted: route oral. Conditions: in vivo, 120 h. Format: organism-based, Urine. The gist of the method: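 Male SD rats dosed orally once daily in 0.5% methocel (3, 10, 30 mg/kg for 5 days, or 5 mg/kg for 3 days); single oral 51Cr-EDTA given on day 4 or day 2 respectively; urinary 51Cr excretion as GI permeability index; n = 5/group treated, 4 vehicle; 1-way ANOVA/Dunnett's.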

Data set [11] in a line: Cmax in Sprague-Dawley rat at 20 mg/kg, po. On the set-up: dose 20 mg/kg, route oral. In kind it is ADME, organism-based. Conditions: in vivo. The gist of the method:
(§2)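 Overnight-fasted animals dosed po in 0.5% methocel or iv in 60% PEG 200; plasma from serial blood samples stored at -10 °C, protein-precipitated with equal volume acetonitrile/0.1% formic acid, analysed by LC/MS/MS with internal standard against spiked blank-plasma standards; Cmax from po data, half-life from iv data.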

The nature of data set [12]: Volume of distribution at steady state in Sprague-Dawley rat at 20 mg/kg, po and 5 mg/kg, iv. Format: ADME, organism-based. Conditions: in vivo, read-out: Vdss. The gist of the method:
as §2

A short description of data set [13]: Half life in C57BL/6 mouse at 5 mg/kg, iv. In kind it is ADME, organism-based. On the set-up: dose 5 mg/kg, route intravenous. Conditions: in vivo. The gist of the method: as §2
The nature of data set [14]: Plasma clearance in C57BL/6 mouse at 20 mg/kg, po and 5 mg/kg, iv. In kind it is ADME, organism-based. The gist of the method: as §2
A short description of data set [15]: Oral bioavailability in Beagle dog at 5 mg/kg. In kind it is ADME, organism-based, Canis lupus familiaris. As to conditions: in vivo. The gist of the method: as §2
Data set [16] is described as follows: Half life in Beagle dog at 1 mg/kg, iv. In kind it is ADME, organism-based, Canis lupus familiaris. On the set-up: dose 1 mg/kg, route intravenous. As to conditions: in vivo. The gist of the method: as §2
A short description of data set [17]: Plasma clearance in Beagle dog at 5 mg/kg, po and 1 mg/kg, iv. In kind it is ADME, organism-based, Canis lupus familiaris. The gist of the method: as §2
A short description of data set [18]: Cmax bioavailability in cynomolgus monkey at 5 mg/kg, po. In kind it is ADME, organism-based, Macaca fascicularis. Also noted: dose 5 mg/kg, route oral. Conditions: in vivo. The gist of the method: as §2
Data set [19] relates to Cynomolgus monkey. Kind of data set: Half life bioavailability in cynomolgus monkey at 1 mg/kg, iv. Conditions: in vivo. Format: ADME, organism-based, Macaca fascicularis. The gist of the method:
as §2

For data set [20], the system named is Cynomolgus monkey. Put plainly: Volume of distribution at steady state in cynomolgus monkey at 5 mg/kg, po and 1 mg/kg, iv. Format: ADME, organism-based, Macaca fascicularis. Conditions: in vivo. The gist of the method:
as §2

T4 sequence (P35408 whole entry): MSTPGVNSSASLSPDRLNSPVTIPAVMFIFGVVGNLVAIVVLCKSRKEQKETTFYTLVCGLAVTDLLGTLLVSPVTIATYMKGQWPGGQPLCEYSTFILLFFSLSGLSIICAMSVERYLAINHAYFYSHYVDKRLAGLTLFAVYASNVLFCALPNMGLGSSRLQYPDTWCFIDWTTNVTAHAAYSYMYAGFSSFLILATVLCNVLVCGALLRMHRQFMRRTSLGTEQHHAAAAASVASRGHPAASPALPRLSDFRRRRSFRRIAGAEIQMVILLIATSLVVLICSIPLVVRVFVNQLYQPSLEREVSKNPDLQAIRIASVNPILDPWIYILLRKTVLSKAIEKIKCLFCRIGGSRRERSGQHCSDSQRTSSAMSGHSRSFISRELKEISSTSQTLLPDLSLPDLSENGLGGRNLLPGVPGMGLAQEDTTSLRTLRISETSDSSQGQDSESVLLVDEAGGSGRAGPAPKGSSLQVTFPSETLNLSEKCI
Prostaglandin F2-alpha receptor, sequence (P43088 whole entry): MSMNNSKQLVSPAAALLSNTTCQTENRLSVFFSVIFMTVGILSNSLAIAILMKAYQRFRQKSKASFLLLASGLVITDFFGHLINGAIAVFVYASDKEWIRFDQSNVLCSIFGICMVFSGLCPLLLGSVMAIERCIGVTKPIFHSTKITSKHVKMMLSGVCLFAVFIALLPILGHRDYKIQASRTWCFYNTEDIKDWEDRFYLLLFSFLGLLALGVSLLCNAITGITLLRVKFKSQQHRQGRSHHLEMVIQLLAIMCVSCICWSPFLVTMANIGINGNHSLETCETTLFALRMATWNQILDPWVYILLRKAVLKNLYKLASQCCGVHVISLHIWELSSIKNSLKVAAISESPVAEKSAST
Prostaglandin E2 receptor EP4 subtype (Rattus norvegicus, UniProt P43114), sequence (P43114 whole entry): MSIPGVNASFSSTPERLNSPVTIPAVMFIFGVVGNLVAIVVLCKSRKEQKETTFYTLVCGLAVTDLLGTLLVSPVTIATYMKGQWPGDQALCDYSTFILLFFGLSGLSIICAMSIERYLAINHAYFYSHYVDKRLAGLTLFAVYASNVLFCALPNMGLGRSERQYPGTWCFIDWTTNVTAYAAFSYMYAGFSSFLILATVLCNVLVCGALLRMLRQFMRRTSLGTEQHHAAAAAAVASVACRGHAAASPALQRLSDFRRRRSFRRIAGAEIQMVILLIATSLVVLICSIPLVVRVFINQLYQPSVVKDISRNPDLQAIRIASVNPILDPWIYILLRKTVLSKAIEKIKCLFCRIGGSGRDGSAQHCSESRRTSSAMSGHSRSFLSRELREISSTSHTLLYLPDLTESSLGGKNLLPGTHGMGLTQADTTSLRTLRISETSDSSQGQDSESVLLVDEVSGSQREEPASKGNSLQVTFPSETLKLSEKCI

`Cc1sc(C)c(C(=O)NC2(c3ccc(C(=O)O)cc3)CC2)c1Cc1ccc(C(F)(F)F)cc1`: the Ki – broadly, a dissociation constant, usually derived from enzyme kinetics or from competition with a known ligand – was over 5600 nM in data set [1]; over 3900 nM in data set [2]; over 21000 nM in [3]; over 24000 nM in [4]; 0.97 nM in data set [5]; 0.7 nM in data set [6]. In addition, in [7], the IC50 (commonly the concentration at which inhibition is half-maximal) came out at 2.9 nM. The EC50 (usually the concentration giving half of the maximal effect) with Rattus norvegicus [8] was determined as 250 nM. For the same compound, the ED50 (usually the dose that gives a 50% effect, or the effect in half of the subjects) in the data set with Rattus norvegicus [8] (po) worked out at 0.36 mg/kg. The “inhibition (INH)” value in the data set on Rattus norvegicus [9] was 60%. The Activity entry with Rattus norvegicus [10] is “Non-toxic”. In addition, the Cmax (as a rule, the peak of the concentration-time curve) in data set [11] was found to be 4500 nM; in data set [18], 50 nM. Further, the Vd in [12] is 2.6 L/kg. In addition, the half-life (as a rule, how long it takes for the measured level to halve) was 15 h in data set [13] and 8.8 h in data set [16]. Further, the figures for the clearance in data set [14] and in data set [17] were 23 mL/min/kg and 3.2 mL/min/kg, respectively. In addition, the bioavailability (as a rule, dose-corrected exposure relative to a reference, in per cent) in data set [15] is 32%. The t1/2 with Cynomolgus monkey [19] was found to be 19 h. Also, in the data set with Cynomolgus monkey [20], the Vdss worked out at 7.9 L/kg.
